Experimental findings from PubChem BioAssay are described below.

Activity calls are given as the source filed them.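 Rule for the calls, unless noted: active = viability loss from added drug above about 55%, and viability with drug at most 40%, in both replicates (limit read from the data, passing the limit was not always enough); inconclusive = both conditions met in only one replicate; inactive = neither replicate meets both conditions.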

Assay [1] can be described thus: reduced viability of SK-BR-3 breast cancer cells – cell-based, 24 h, human, pilot screen (AID 572;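 active = viability at or below 10% of carrier control in both of two separate runs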;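 note: compound exposure lasted between 18 and 24 h rather than exactly 24 h; 100% = carrier-treated control wells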). Conditions: SK-BR-3 viability, CellTiter-Glo luminescence, at 10 µM, stronger effect = lower value. On the technique in general: Cellular ATP, detected with luciferase, serves as a proxy for viable cell number.
A short description of assay [2]: MRP1 drug-resistance reversers in H69AR cells – cell-based, doxorubicin co-treatment, pilot screen (AID 601). Conditions: CellTiter-Glo, 72 h, at 10 µM; for differential viability (reversal): stronger effect = higher value.
Assay [3] can be described thus: yeast transport mutant growth inhibition pilot in 384-well plates, post-Golgi transport modulator project (AID 636; in the data active = inhibition above about 31%). Conditions: absorbance 615 nm, about 18 h, stronger effect = higher value.
A short description of assay [4]: growth suppression of yeast trafficking mutant, preliminary HTS, modulators of trafficking downstream of Golgi apparatus project, 1536-format plate, OD 615 nm (AID 637; in the data active = inhibition above about 30%). As to conditions: yeast transport mutant growth, absorbance 615 nm, 18 h; stronger effect = higher value.
Assay [5] is described as follows: HUVEC growth inhibition – cell-based, human, primary screen (AID 575;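 active = viability at or below 30% in both replicate assays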;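 note: 100% = median of untreated cell wells with 0.1% DMSO on each plate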). Conditions: HUVEC proliferation, CellTiter-Glo luminescence, 72 h; at 10 µM; stronger effect = lower value. An outline of the steps:
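Timing: 72 h treatment at 37 °C; material: HUVEC primary cells; technique: CellTiter-Glo luminescence measuring cellular ATP; controls: vehicle and MePR control wells; measure: percent of median DMSO-control luminescence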

Assay [6] in a line: H69AR cell proliferation blockers – human, duplicate replicates, primary screen (AID 580;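 active = viability at or under a set limit in both replicates, limit being median viability minus 3 SD, cut at about 48% in these data, passing the limit was not always enough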;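 note: 100% = mean luminescence of untreated wells and 0% = no signal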). As to conditions: H69AR lung tumor cells viability, ATP luminescence, 72 h; at 10 µM; stronger effect = lower value.
Where [7] appears, read: H69AR cells + 2 uM doxorubicin, measured here: viability with 2 uM doxorubicin, stronger effect = lower value.
The mark [8] stands for this setting: H69AR cells, compound alone cytotoxicity.

Turning to `COc1cc2nc(N3CCN(C(=O)C4COc5ccccc5O4)CC3)nc(N)c2cc1OC` (stereo unspecified), the viability is 59% (inactive) in assay [1], 23.7% in assay [2] (setting [7]) and 8.23% in assay [2] (setting [8]). Moreover, the differential viability (reversal) in assay [2] (H69AR cells + 2 uM doxorubicin) is -15.4% (inactive). Further, the inhibition in assay [3] was -0.65% (inactive); in assay [4], 6.83% (inactive).

In the case of `Cc1ccc(Nc2nnns2)cc1C`, the viability in assay [5] was 84.6% (inactive); in assay [6], 99.8% (inactive); in assay [2] (setting [7]), 89.7%; in assay [2] (setting [8]) it was 99.8%. Further, the differential viability (reversal) in assay [2] (H69AR cells + 2 uM doxorubicin) is 10.1% (inactive). Besides, the inhibition in assay [3] was -1.04% (inactive); in assay [4] it was -3.02% (inactive).

Regarding `Clc1ccc(OCc2nnc(SCCN3CCCCC3)n2Cc2ccco2)cc1`, the viability in assay [1] is 90% (inactive); in assay [2] (setting [7]) it was 43.3%; in assay [2] (setting [8]), 38.6%. Besides, the differential viability (reversal) in assay [2] (H69AR cells + 2 uM doxorubicin) was -4.72% (inactive). Further, the inhibition in assay [3] was -7.33% (inactive); in assay [4], -1.82% (inactive).

Consider `CN1CCN(C(=O)CN(Cc2ccc(Cl)cc2)S(C)(=O)=O)CC1`, for which the viability in assay [5] is 93.3% (inactive); in assay [6], 94.5% (inactive); in assay [2] (setting [7]) it was 95.8%; in assay [2] (setting [8]) it was 94.5%. The differential viability (reversal) in assay [2] (H69AR cells + 2 uM doxorubicin) was -1.31% (inactive). Also, the inhibition in assay [3] is -1.45% (inactive); in assay [4] it was 4.44% (inactive).

Regarding `COc1cccc(C(=O)Nc2cc(NC(=O)c3ccco3)ccc2OC)c1`, the viability in assay [5] is 69.1% (inactive); in assay [6], 80.6% (inactive); in assay [2] (setting [7]) it was 77.8%; in assay [2] (setting [8]) it was 80.6%. In addition, the differential viability (reversal) in assay [2] (H69AR cells + 2 uM doxorubicin) is 2.75% (inactive). Also, the results for the inhibition in assay [3] and in assay [4] were -3.64% (inactive) and -2.22% (inactive), respectively.

Regarding `NC(=O)c1sc2nc3c(c(-c4ccco4)c2c1N)CCC3`, the viability was 75.7% (inactive) in assay [5], 81.4% (inactive) in assay [6], 98.2% in assay [2] (setting [7]) and 81.4% in assay [2] (setting [8]). The differential viability (reversal) in assay [2] (H69AR cells + 2 uM doxorubicin) is -16.8% (inactive). For the same molecule, the inhibition in assay [3] is -5.47% (inactive); in assay [4], -8.57% (inactive).

For `COc1ccc(Cl)c(N2CCN(CCCNC(=O)Nc3ccc(C)cc3)CC2)c1`, the viability in assay [1] is 98% (inactive); in assay [2] (setting [7]), 60.3%; in assay [2] (setting [8]), 45.4%. In addition, the differential viability (reversal) in assay [2] (H69AR cells + 2 uM doxorubicin) was -14.9% (inactive). The inhibition in assay [3] was -5.34% (inactive); in assay [4], -2.91% (inactive).

Turning to `O=C(c1ccc2c(c1)OCO2)N1CCNc2ccccc2C1`, the viability in assay [5] is 90.4% (inactive); in assay [6], 99.6% (inactive); in assay [2] (setting [7]), 87.7%; in assay [2] (setting [8]) it was 99.6%. Besides, in assay [2] (H69AR cells + 2 uM doxorubicin), the differential viability (reversal) was 11.9% (inactive). The inhibition in assay [3] is 0.65% (inactive); in assay [4] it was 3.17% (inactive).

In the case of `COc1cccc(-c2cc(C(=O)Nc3cc(C)n(Cc4ccc(Cl)cc4)n3)no2)c1`, the viability was 57.5% (inactive) in assay [1], 58.5% in assay [2] (setting [7]) and 52.1% in assay [2] (setting [8]). The differential viability (reversal) in assay [2] (H69AR cells + 2 uM doxorubicin) is -6.4% (inactive). Moreover, the inhibition is -6.35% (inactive) in assay [3] and -7% (inactive) in assay [4].

For the molecule `CCCN(CCC)c1nc2ccccc2n2c(C)nnc12`, the viability in assay [5] was 85.3% (inactive); in assay [6], 81.1% (inactive); in assay [2] (setting [7]) it was 85.8%; in assay [2] (setting [8]), 81.1%. In assay [2] (H69AR cells + 2 uM doxorubicin), the differential viability (reversal) is -4.65% (inactive). Also, the inhibition is -1.45% (inactive) in assay [3] and 8.1% (inactive) in assay [4].

In the case of `CNCCCN1c2ccccc2CCc2ccccc21`, the viability in assay [5] is 82.1% (inactive); in assay [6], 90.4% (inactive); in assay [2] (setting [7]), 75.8%; in assay [2] (setting [8]), 90.4%. Besides, the differential viability (reversal) in assay [2] (H69AR cells + 2 uM doxorubicin) was 14.6% (inactive).

Turning to `CCn1c(CSc2nc(C)cc(C)n2)nnc1SCC(=O)Nc1ccccc1`, the viability in assay [5] was 104% (inactive); in assay [6] it was 89.5% (inactive); in assay [2] (setting [7]), 85.4%; in assay [2] (setting [8]) it was 89.5%. Besides, the differential viability (reversal) in assay [2] (H69AR cells + 2 uM doxorubicin) was 4.12% (inactive). In addition, the inhibition in assay [3] was -4.27% (inactive); in assay [4], -3.02% (inactive).

For `CCCCCn1c(CN(C)Cc2ccccc2)nc2c1c(=O)n(C)c(=O)n2C`, the viability in assay [5] is 85.8% (inactive); in assay [6], 79.8% (inactive); in assay [2] (setting [7]), 68.3%; in assay [2] (setting [8]), 79.8%. Further, the differential viability (reversal) in assay [2] (H69AR cells + 2 uM doxorubicin) is 11.4% (inactive). Also, the inhibition is 1.45% (inactive) in assay [3] and 4.76% (inactive) in assay [4].

As to `CC1(C)NC(=O)N(CCOc2cccc(Cl)c2Cl)C1=O`, the viability in assay [5] is 98.7% (inactive); in assay [6], 102% (inactive); in assay [2] (setting [7]) it was 87.5%; in assay [2] (setting [8]), 102%. Moreover, in assay [2] (H69AR cells + 2 uM doxorubicin), the differential viability (reversal) was 14.6% (inactive). Moreover, the values for the inhibition in assay [3] and in assay [4] were -5.2% (inactive) and 10.2% (inactive), respectively.

With `COc1cccc(CN2C(=O)C3(C(C#N)=C(N)OC4=C3C(=O)CCC4)c3ccccc32)c1` (stereo unspecified), the viability in assay [1] is 104% (inactive); in assay [2] (setting [7]), 12.6%; in assay [2] (setting [8]), 10.6%. In addition, the differential viability (reversal) in assay [2] (H69AR cells + 2 uM doxorubicin) was -2.01% (inactive). Besides, the values for the inhibition in assay [3] and in assay [4] were 84.2% (active) and 51.6% (active), respectively.

On to `COc1ccccc1N1CCN(Cc2nc(N)nc(Nc3ccc(C)c(Cl)c3)n2)CC1`, for which the viability was 104% (inactive) in assay [1], 65.1% in assay [2] (setting [7]) and 38.8% in assay [2] (setting [8]). In assay [2] (H69AR cells + 2 uM doxorubicin), the differential viability (reversal) is -26.3% (inactive). The inhibition in assay [3] is -1.3% (inactive); in assay [4] it was -3.28% (inactive).

On to `O=S(=O)(c1ccc(Oc2ccc(-c3nnco3)cc2)nc1)N1CCC(Cc2ccccc2)CC1`, for which the values for the viability in assay [1], in assay [2] (setting [7]) and in assay [2] (setting [8]) were 109% (inactive), 60.4% and 51.9%, respectively. Moreover, the differential viability (reversal) in assay [2] (H69AR cells + 2 uM doxorubicin) is -8.52% (inactive). For the same molecule, the values for the inhibition in assay [3] and in assay [4] were -4.11% (inactive) and -10.3% (inactive), respectively.

For the molecule `COc1ccc(N2CCN(C(=O)CSc3ncnc4c3cnn4-c3ccccc3C)CC2)cc1`, the viability is 55.5% (inactive) in assay [5], 68.6% (inactive) in assay [6], 75.8% in assay [2] (setting [7]) and 68.6% in assay [2] (setting [8]). Also, the differential viability (reversal) in assay [2] (H69AR cells + 2 uM doxorubicin) was -7.28% (inactive). In addition, the inhibition in assay [3] was 0.53% (inactive); in assay [4] it was 16% (inactive).

On to `c1ccc(Cn2nnnc2C(c2ccccn2)N2CCOCC2)cc1` (stereo unspecified), for which the viability in assay [5] was 107% (inactive); in assay [6] it was 94.3% (inactive); in assay [2] (setting [7]), 96.5%; in assay [2] (setting [8]), 94.3%. Moreover, in assay [2] (H69AR cells + 2 uM doxorubicin), the differential viability (reversal) is -2.14% (inactive). For the same molecule, the inhibition in assay [3] is -3.25% (inactive); in assay [4] it was -6.51% (inactive).

With `Brc1ccc(-c2nnc3sc(CN4CCC5(CC4)OCCO5)cn23)cc1`, the viability in assay [5] is 113% (inactive); in assay [6], 95.9% (inactive); in assay [2] (setting [7]), 88.1%; in assay [2] (setting [8]) it was 95.9%. In assay [2] (H69AR cells + 2 uM doxorubicin), the differential viability (reversal) was 7.72% (inactive). In addition, the results for the inhibition in assay [3] and in assay [4] were -2.08% (inactive) and -2.22% (inactive), respectively.

Turning to `CNCCCC12CCC(c3ccccc31)c1ccccc12`, the viability in assay [5] was 77.4% (inactive); in assay [6], 70.1% (inactive); in assay [2] (setting [7]) it was 63.8%; in assay [2] (setting [8]) it was 70.1%. The differential viability (reversal) in assay [2] (H69AR cells + 2 uM doxorubicin) is 6.27% (inactive).

A word on the viability: it is a read-out of living cells in per cent, often relative to untreated cells. As a reminder, the inhibition is the relative decrease from the control value, in per cent.
